# Assay results as given in ChEMBL document CHEMBL5150021, “Identification of 5-(Aryl/Heteroaryl)amino-4-quinolones as Potent Membrane-Disrupting Agents to Combat Antibiotic-Resistant Gram-Positive Bacteria” (J Med Chem, 2022).
# Activity calls are given as the source filed them. The rule behind the calls is not given here.
# Assays:
# Staphylococcus aureus [1] = assay: Antibacterial activity against methicillin resistant Staphylococcus aureus FPR3757 assessed as inhibition of bacterial growth incubated for 24 hrs by CLSI based method; type: functional; details: read-out: MIC100
# How it was run: (§1)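 It was mixed 1:1 with twofold serial compound dilutions and incubated stationary at 37 °C for 24 h. MIC was the lowest concentration giving complete inhibition of observable growth, with an oxacillin control.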
# [2] = Therapeutic index, ratio of CC50 for Cytotoxicity against sheep erythrocytes to MIC for antibacterial activity against methicillin resistant Staphylococcus aureus FPR3757; type: toxicity
# How it was run: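 Ratio of erythrocyte CC50 to MRSA FPR3757 MIC. For hemolysis, 4% washed sheep erythrocytes were mixed 1:1 with twofold compound dilutions in PBS and incubated 1 h at 37 °C. Supernatant A540 was read after centrifugation and normalized between DMSO and Triton X-100 (100% lysis). Triplicates. Highest concentration tested: 32 μg/mL.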
# [3] = Cytotoxicity against sheep erythrocytes assessed as reduction in cell viability; type: toxicity, cell-based, Ovis aries, Erythrocyte
# How it was run: (§2)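 4% sheep erythrocytes mixed 1:1 with twofold serial compound dilutions in PBS, incubated stationary 1 h at 37 °C, then centrifuged at 500g for 5 min. Supernatant A540 is measured and percent hemolysis is calculated relative to DMSO vehicle (0%) and Triton X-100 (100%). Triplicate, mean ± SD.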
# Erythrocyte = assay: Hemolytic activity in sheep erythrocytes at 32 ug/ml incubated for 1 hr; type: toxicity, cell-based, Ovis aries; details: dose 32 µg/ml; how it was run: as §2
# [4] = Kinetic aqueous solubility of the compound in DPBS at pH 7.4 at 100 ug/ml measured after 6 hrs by LC-MS/MS analysis; type: physicochemical; details: DPBS, pH 7.4, dose 100 µg/ml, read-out: Kinetic_solubility
# Vero [5] = assay: Cytotoxicity against African green monkey Vero cells assessed as increase in LDH release at 0.47 to 30 uM incubated for 24 hrs; type: toxicity, cell-based; details: chlorocebus sabaeus, dose 0.47-30 µM
# How it was run: (§3)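 Confluent Vero cells (maintained in RPMI 1640 + 10% FBS, 37 °C, 5% CO2) exposed to compound at 0.47–30 μM (twofold dilutions) in serum-free medium for 24 h at 37 °C. LDH in supernatant is measured colorimetrically at 490 nm and expressed as percent of 2% detergent positive control.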
# Vero [6] = assay: Cytotoxicity against African green monkey Vero cells assessed as increase in LDH release at 30 uM incubated for 24 hrs relative to control; type: toxicity, cell-based; details: chlorocebus sabaeus; how it was run: as §3
# [7] = Protein binding in human plasma at […] incubated for 4 hrs under shaking condition by LC-MS/MS based equilibrium dialysis method; type: ADME, cell-free
# How it was run: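 Rapid equilibrium dialysis (8k MWCO). Compound is spiked into human plasma at 10 μg/mL and dialysed against DPBS pH 7.4 with shaking for 4 h at 37 °C. Matrices are matched, proteins precipitated with methanol containing internal standard, and both chambers quantified by LC-MS/MS against a calibration curve. Percent free and bound are calculated from chamber concentrations.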
# Staphylococcus aureus [8] = assay: Antibacterial activity against methicillin-resistant Staphylococcus aureus N315 assessed as inhibition of bacterial growth incubated for 24 hrs by CLSI based method; type: functional
# How it was run: (§4)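 Broth microdilution per CLSI. Equal volume of twofold serial compound dilutions added. Incubated stationary at 37 °C for 24 h. MIC taken as lowest concentration giving complete inhibition of visible growth. Oxacillin control for Gram-positives, ceftriaxone for Gram-negatives.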
# Staphylococcus aureus [9] = assay: Antibacterial activity against methicillin-resistant Staphylococcus aureus MW2 assessed as inhibition of bacterial growth incubated for 24 hrs by CLSI based method; type: functional; how it was run: as §4
# [10] = tested on: Staphylococcus epidermidis; assay: Antibacterial activity against Staphylococcus epidermidis NIF104008 assessed as inhibition of bacterial growth incubated for 24 hrs by CLSI based method; type: functional; how it was run: as §4
# Staphylococcus simulans [11] = assay: Antibacterial activity against Staphylococcus simulans assessed as inhibition of protein synthesis at 5 times MIC measured upto 60 mins by [3H]-L-isoleucine incorporation based scintillation counter analysis; type: functional; details: 1 h
# How it was run: (§5)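 Aliquots taken 0–60 min, precipitated with ice-cold 10% TCA, filtered, washed, scintillation counted. Percent inhibition is relative to DMSO control at 60 min; triplicate.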
# Staphylococcus simulans [12] = assay: Antibacterial activity against Staphylococcus simulans assessed as inhibition of DNA synthesis at 0.5 to 5 times MIC measured upto 60 mins by [3H]-thymidine incorporation based scintillation counter analysis; type: functional, organism-based; details: DDE = dose-dependent effect
# How it was run: (§6)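 S. simulans was grown in cation-adjusted Mueller–Hinton medium at 37 °C. […] Samples were taken at 0–60 min, precipitated with ice-cold 10% TCA, filtered and counted. Inhibition at 60 min is relative to DMSO control; triplicate.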
# Klebsiella pneumoniae = assay: Antibacterial activity against Klebsiella pneumoniae 7117 assessed as inhibition of bacterial growth incubated for 24 hrs by CLSI based method; type: functional; how it was run: as §4
# Cell membrane [13] = assay: Induction of cell membrane damage in Staphylococcus aureus USA300 assessed as cross-wall-septum formation with reduced splitting at 1 times MIC measured after 10 mins by TEM analysis; type: subcellular
# Staphylococcus aureus [14] = assay: Antibacterial activity against community-associated methicillin-resistant Staphylococcus aureus USA300 FPR3757 assessed as inhibition of bacterial growth incubated for 24 hrs by CLSI based method; type: functional; how it was run: as §1
# Cell membrane [15] = assay: Induction of cell membrane damage in Staphylococcus aureus USA300 assessed as mesosome-like membrane inclusions at 1 times MIC measured after 1 hrs by TEM analysis
# How it was run: (§7)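 Fixed in glutaraldehyde/paraformaldehyde in cacodylate pH 7.4, post-fixed with osmium tetroxide, stained with uranyl acetate, resin-embedded, thin-sectioned and imaged by TEM.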
# [16] = Induction of drug resistance in Staphylococcus aureus FPR3757 assessed as increase in MIC incubated for 65 days (reference value: 0.25 ug/ml); type: functional; details: FPR3757, 1560 h, time 65 day
# Cell membrane [17] = assay: Induction of cell membrane damage in Staphylococcus aureus USA300 assessed as membrane wrinkling at 1 times MIC measured after 1 hrs by TEM analysis; how it was run: as §7
# Cell membrane [18] = assay: Induction of cell membrane damage in Staphylococcus aureus USA300 assessed as bulging of the septum at 1 times MIC measured after 1 hrs by TEM analysis; how it was run: as §7
# Staphylococcus simulans [19] = assay: Antibacterial activity against Staphylococcus simulans assessed as inhibition of RNA synthesis at 5 times MIC measured upto 60 mins by [3H]-uridine incorporation based scintillation counter analysis; type: functional; details: 1 h; how it was run: as §5
# Staphylococcus aureus [20] = assay: Antibacterial activity against methicillin resistant Staphylococcus aureus FPR3757 assessed as inhibition of bacterial growth incubated for 24 hrs in presence of 10% FBS by CLSI based method; type: functional
# How it was run: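 CLSI broth microdilution against MRSA FPR3757 (USA300) in Mueller–Hinton broth supplemented with 10% serum (fetal bovine or mouse). Inoculum 10⁶ CFU/mL with twofold serial compound dilutions, stationary incubation at 37 °C for 24 h. MIC read as lowest concentration with complete inhibition of visible growth.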
# Enterococcus faecium [21] = assay: Antibacterial activity against Enterococcus faecium ATCC19579 assessed as inhibition of bacterial growth incubated for 24 hrs by CLSI based method; type: functional; how it was run: as §4
# Staphylococcus simulans [22] = assay: Antibacterial activity against Staphylococcus simulans assessed as inhibition of RNA synthesis at 0.5 to 5 times MIC measured upto 60 mins by [3H]-uridine incorporation based scintillation counter analysis; type: functional, organism-based; details: DDE = dose-dependent effect; how it was run: as §6
# Enterococcus faecalis [23] = assay: Antibacterial activity against Enterococcus faecalis ATCC700802 assessed as inhibition of bacterial growth incubated for 24 hrs by CLSI based method; type: functional; how it was run: as §4
# Escherichia coli = assay: Antibacterial activity against Escherichia coli DHMC-1 assessed as inhibition of bacterial growth incubated for 24 hrs by CLSI based method; type: functional; how it was run: as §4
# Enterobacter cloacae = assay: Antibacterial activity against Enterobacter cloacae ND-21 assessed as inhibition of bacterial growth incubated for 24 hrs by CLSI based method; type: functional; how it was run: as §4
# Staphylococcus simulans [24] = assay: Antibacterial activity against Staphylococcus simulans assessed as inhibition of cell wall synthesis at 5 times MIC measured upto 60 mins by [3H]-glucosamine incorporation based scintillation counter analysis; type: functional; details: 1 h; how it was run: as §5
# Staphylococcus simulans [25] = assay: Antibacterial activity against Staphylococcus simulans assessed as inhibition of DNA synthesis at 5 times MIC measured upto 60 mins by [3H]-thymidine incorporation based scintillation counter analysis; type: functional; details: 1 h; how it was run: as §5
# Staphylococcus aureus [26] = assay: microbe, parasite or virus in culture; details: USA300 FPR3757, 24 h
# Staphylococcus simulans [27] = assay: Antibacterial activity against Staphylococcus simulans assessed as inhibition of protein synthesis at 0.5 to 5 times MIC measured upto 60 mins by [3H]-L-isoleucine incorporation based scintillation counter analysis; type: functional, organism-based; details: DDE = dose-dependent effect; how it was run: as §6
# Candida albicans = assay: Antifungal activity against Candida albicans SC5314 assessed as inhibition of bacterial growth incubated for 24 hrs by CLSI based method; type: functional
# How it was run: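 Broth microdilution per CLSI. It is mixed 1:1 with twofold serial compound dilutions and incubated stationary at 35 °C for 24 h. MIC is read as the lowest concentration with no observable growth.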
# Staphylococcus aureus [28] = assay: Antibacterial activity against methicillin-resistant Staphylococcus aureus NRS71 assessed as inhibition of bacterial growth incubated for 24 hrs by CLSI based method; type: functional; how it was run: as §4
# Enterococcus faecalis [29] = assay: Antibacterial activity against Enterococcus faecalis DHMC #1 assessed as inhibition of bacterial growth incubated for 24 hrs by CLSI based method; type: functional; how it was run: as §4
# Staphylococcus aureus [30] = assay: Antibacterial activity against methicillin-resistant Staphylococcus aureus COL assessed as inhibition of bacterial growth incubated for 24 hrs by CLSI based method; type: functional; how it was run: as §4
# [31] = tested on: Staphylococcus epidermidis; assay: Antibacterial activity against Staphylococcus epidermidis NIF104003 assessed as inhibition of bacterial growth incubated for 24 hrs by CLSI based method; type: functional; how it was run: as §4
# Enterococcus faecium [32] = assay: Antibacterial activity against Enterococcus faecium DHMC #1 assessed as inhibition of bacterial growth incubated for 24 hrs by CLSI based method; type: functional; how it was run: as §4
SMILES,MIC (Staphylococcus aureus [1]) [µg/mL],Activity (Erythrocyte),MIC (Staphylococcus aureus [8]) [µg/mL],MIC (Staphylococcus aureus [9]) [µg/mL],MIC [10] [µg/mL],inhibition (INH) (Staphylococcus simulans [11]) [%],inhibition (Staphylococcus simulans [12]),MIC (Klebsiella pneumoniae) [µg/mL],MIC (Staphylococcus aureus [14]) [µg/mL],inhibition (INH) (Staphylococcus simulans [19]) [%],MIC (Staphylococcus aureus [20]) [µg/mL],MIC (Enterococcus faecium [21]) [µg/mL],inhibition (Staphylococcus simulans [22]),MIC (Enterococcus faecalis [23]) [µg/mL],MIC (Escherichia coli) [µg/mL],MIC (Enterobacter cloacae) [µg/mL],inhibition (INH) (Staphylococcus simulans [24]) [%],inhibition (INH) (Staphylococcus simulans [25]) [%],MBC (Staphylococcus aureus [26]) [µg/mL],inhibition (Staphylococcus simulans [27]),also measured
O=c1cc(C(F)(F)F)[nH]c2cc(C(F)(F)F)cc(Nc3ccc(F)c(F)c3)c12,< 0.0625,Non-Toxic,–,–,–,–,–,–,–,–,–,–,–,–,–,–,–,–,–,–,selectivity ratio [2]: > 500; CC50 [3]: > 32 µg/mL
O=c1cc(C(F)(F)F)[nH]c2cc(C(F)(F)F)cc(Nc3ccc(F)cn3)c12,0.125,–,–,–,–,–,–,–,–,–,–,–,–,–,–,–,–,–,–,–,solubility kinetic at 6 h [4]: 1 µg/mL; Activity (Vero [5]): Non-Toxic; Activity (Vero [6]): 20%; PPB [7]: 99.8%
FC(F)(F)c1ccc(Nc2cc(C(F)(F)F)nc3cc(C(F)(F)F)ccc23)nc1,0.25,–,0.25,0.125,0.125,100,Dde,> 128,0.25,100,4,1,Dde,16,> 128,> 128,100,100,8,Dde,Activity (Cell membrane [13]): Active; Activity (Cell membrane [15]): Active; MIC [16]: 0.5 µg/mL; Activity (Cell membrane [17]): Active; Activity (Cell membrane [18]): Active; MIC (Candida albicans): > 256 µg/mL; MIC (Staphylococcus aureus [28]): 0.25 µg/mL; MIC (Enterococcus faecalis [29]): 1 µg/mL; MIC (Staphylococcus aureus [30]): 0.25 µg/mL
FC(F)(F)c1ccc2c(Nc3ccc(Cl)c(Cl)c3)cc(C(F)(F)F)nc2c1,0.0625,–,0.25,0.125,0.125,100,Dde,> 128,0.0625,100,8,0.125,Dde,0.5,> 128,> 128,100,100,2,Dde,MIC [31]: 0.25 µg/mL; MIC (Enterococcus faecium [32]): 0.25 µg/mL; MIC (Candida albicans): > 256 µg/mL; MIC (Staphylococcus aureus [28]): 0.25 µg/mL; MIC (Enterococcus faecalis [29]): 0.25 µg/mL; MIC (Staphylococcus aureus [30]): 0.25 µg/mL
O=c1cc(C(F)(F)F)[nH]c2cc(F)cc(Nc3ccc(C(F)(F)F)cn3)c12,1,Non-Toxic,–,–,–,–,–,–,–,–,–,–,–,–,–,–,–,–,–,–,–
